In the library only some 2.9% were active in any assay of this set; here they are far more common.
PRMT1 FP inh – inhibitors of human PRMT1; inhibition, % at 2.79 µM; Q99873; hit rate 1.3% among 370,000; recombinant PRMT1, activity-based probe fluorescence polarization; AID 652257;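 active = inhibition above about 21% made by adding two undisclosed values, limit read from the data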
Target sequence (Q99873 whole entry, looked up): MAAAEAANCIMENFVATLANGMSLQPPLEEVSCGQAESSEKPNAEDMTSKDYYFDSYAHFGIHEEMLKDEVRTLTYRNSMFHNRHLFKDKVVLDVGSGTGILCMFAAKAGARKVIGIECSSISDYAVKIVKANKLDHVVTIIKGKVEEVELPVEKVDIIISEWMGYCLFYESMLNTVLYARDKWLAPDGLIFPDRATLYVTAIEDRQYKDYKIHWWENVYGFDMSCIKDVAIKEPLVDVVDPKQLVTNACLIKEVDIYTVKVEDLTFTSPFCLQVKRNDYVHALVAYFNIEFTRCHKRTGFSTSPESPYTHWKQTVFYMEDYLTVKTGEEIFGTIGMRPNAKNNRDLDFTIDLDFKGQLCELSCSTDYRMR
TCR CD3 inh – blocks the human TCR-CD3 interaction; inhibition, % at 9.4 µM; TAMRA-labeled TCR probe fluorescence, biochemical; AID 651800; hit rate 0.37% among 360,000;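 also: recombinant mutant TCR 2C K166C tagged with TAMRA read by polarization; 0% = receptor in buffer alone and 100% = receptor with positive control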
SIAE inh – inhibitors of human sialic acid acetylesterase SIAE | hit rate 0.69% among 370,000 | inhibition, % at 9.66 µM | Q9HAT2 | SIAE FP-Rh probe binding, fluorescence polarization | AID 1053197;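 active = inhibition above a cutoff: mean of compounds within the control limits plus 3 SD of those, cut at about 17% in these data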;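 also: 0% = plate median of compound wells and 100% = probe without SIAE protein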
HTRA1 inhibitor – blocks human HTRA1 serine peptidase | recombinant HTRA1, FP-rhodamine activity-based probe, fluorescence polarization | hit rate 0.5% among 340,000 | inhibition, % at 5.96 µM; in the data active = inhibition above about 36%;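 also: 0% = enzyme with DMSO and 100% = wells lacking enzyme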
ATG4B inhibitor – blocks human ATG4B protease cleavage of LC3 substrate. ATG4B cleavage of LC3-PLA2, NBD-HPC fluorescence, 1 h. AID 504462. hit rate 0.51% among 340,000. inhibition, % at 8.33 µM; in the data active = inhibition above about 40%
ABHD4 inh – inhibitors of mouse ABHD4 | Q8VD66 | purified mABHD4, FP-Rh probe fluorescence polarization | inhibition, % at 8.92 µM | hit rate 0.54% among 370,000 | AID 720543;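 active = inhibition exceeding the mean over every tested compound plus 3 SD, cut at about 30% in these data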;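 also: 0% = plate median of compound wells and 100% = S159A mutant with DMSO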
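Assay system: wild-type mouse ABHD4 protein; compound: single nominal dose of 8.92 µM, 0.89% DMSO final; schedule: 45 min + 60 min at 25 °C; measured by: FP readout, ex 525 nm / em 598 nm; evaluation: % inhibition of FP-Rh probe binding versus controls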
HTRA1 inh conf – HTRA1 (human) inhibition, confirmation. hit rate 66% among 1,600. recombinant HTRA1, FP-rhodamine activity-based probe, fluorescence polarization. shares compounds with HTRA1 inhibitor. AID 540248. inhibition, % at 5.96 µM;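 active = mean inhibition over three repeats above a set limit taken from the earlier primary screen, cut at about 37% in these data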;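 also: 0% = HTRA1 with DMSO and 100% = wells lacking HTRA1; inhibitors block probe binding so polarization drops and inhibition rises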
BSA probe FL – counter-screen for TCR-CD3 interaction inhibitors: BSA probe. shares compounds with TCR CD3 inh. TAMRA-labeled BSA probe fluorescence counterscreen. inhibition, % at 9.4 µM. hit rate 10% among 1,200; in the data active = inhibition above about 23%;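 also: 0% = buffer low control and 100% = reference high control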
TCR-CD3 inh conf – TCR-CD3 interaction inhibition, confirmation | shares compounds with TCR CD3 inh | TAMRA-labeled TCR probe fluorescence binding assay | inhibition, % at 9.4 µM | hit rate 48% among 1,200 | AID 652036
ABHD4 confirm – confirmation of mouse ABHD4 inhibitors; shares compounds with ABHD4 inh; purified mABHD4, FP-Rh probe fluorescence polarization; inhibition, % at 8.92 µM; hit rate 55% among 1,800; AID 720658;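 active = mean inhibition across replicates above the hit cutoff set in the primary screen, cut at about 30% in these data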;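 also: 0% = wild-type ABHD4 with DMSO and 100% = catalytically dead S159A mutant with DMSO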
Starred values were filed as active, the others as inactive. Rule as the data show it, unless noted: active = inhibition above about 19%; inactive = the rest.

CC1CCCC(C)N1/N=C/c1ccc(O)c(O)c1 (centres undefined) was read as PRMT1 FP inh 7, TCR CD3 inh 23*, SIAE inh 6, HTRA1 inhibitor 43*, ATG4B inhibitor 1, ABHD4 inh 36*, HTRA1 inh conf 29, BSA probe FL -1, TCR-CD3 inh conf 20* and ABHD4 confirm 12.
For Nn1c(SCc2ccc([N+](=O)[O-])cc2)nnc1-c1n[nH]c2c1CCC2 the results were PRMT1 FP inh 1, SIAE inh -6 and ABHD4 inh 6.
For CNc1ccc(Br)cc(C(=O)/C=C/c2cc(OC)ccc2OC)c1=O the results were PRMT1 FP inh 26*, TCR CD3 inh 16, SIAE inh 17*, HTRA1 inhibitor 39*, ATG4B inhibitor 1, ABHD4 inh 38*, HTRA1 inh conf 9 and ABHD4 confirm 40*.
`Cn1c(SCCc2ccccc2)nnc1-c1ccco1` gave PRMT1 FP inh 15, SIAE inh -3 and ABHD4 inh -10.
For Cc1[nH]n2c(=O)cc(-c3ccc([N+](=O)[O-])cc3)nc2c1-c1ccccc1 the results were PRMT1 FP inh -2, TCR CD3 inh 4, SIAE inh 10, HTRA1 inhibitor 40*, ATG4B inhibitor 3, ABHD4 inh 48*, HTRA1 inh conf 87* and ABHD4 confirm 72*.
C/C(=N/NC(=O)c1cc(O)c(O)c(O)c1)c1ccc([N+](=O)[O-])cc1 was read as PRMT1 FP inh 16, TCR CD3 inh 55*, SIAE inh 13, HTRA1 inhibitor 76*, ATG4B inhibitor 1, ABHD4 inh 32*, HTRA1 inh conf 57*, BSA probe FL -11, TCR-CD3 inh conf 36* and ABHD4 confirm 26.
Cc1cccc(NC(=S)NCc2ccc3c(c2)cc(C)n3C)c1C was read as PRMT1 FP inh 8, TCR CD3 inh -9, SIAE inh 4, HTRA1 inhibitor 50*, ATG4B inhibitor 39, ABHD4 inh 30*, HTRA1 inh conf -1 and ABHD4 confirm -16.
Screening CCc1nc2ccc(C(=O)Nc3cc(-c4ccccc4)ccc3OC)cn2c1N(C)Cc1ccc(Cl)cc1 returned PRMT1 FP inh -4, TCR CD3 inh -1, SIAE inh -4 and ABHD4 inh 4.
For Cc1oc2c(O)c(O)ccc2c(=O)c1-c1ccc(Cl)cc1 the results were PRMT1 FP inh 13, TCR CD3 inh 13, SIAE inh -1, HTRA1 inhibitor 69*, ATG4B inhibitor 13, ABHD4 inh 41*, HTRA1 inh conf 91* and ABHD4 confirm 25.
`Cc1[nH]c(N=Nc2ccccc2)nc1N=Nc1ccccc1` gave PRMT1 FP inh -2, TCR CD3 inh 3, SIAE inh 2, HTRA1 inhibitor 74*, ATG4B inhibitor 24, ABHD4 inh 45*, HTRA1 inh conf 75* and ABHD4 confirm 62*.
`Cc1nc2sc(C(=O)NCc3nccs3)c(N)c2c(C)c1Cl` gave PRMT1 FP inh 4, SIAE inh -1 and ABHD4 inh 1.
For O=C(C=Cc1ccc2c(c1)OCO2)c1ccccc1 the results were PRMT1 FP inh 3, TCR CD3 inh 1, SIAE inh 9, HTRA1 inhibitor -2, ATG4B inhibitor 1 and ABHD4 inh -1.
For Clc1ccccc1C1Nc2cccc3cccc(c23)N1 the results were PRMT1 FP inh 19, TCR CD3 inh 1, SIAE inh 14, HTRA1 inhibitor 48*, ATG4B inhibitor 17, ABHD4 inh 48*, HTRA1 inh conf 28 and ABHD4 confirm 36*.
Screening C#CCN(CC=C)Cc1ccc(OC)cc1OC returned PRMT1 FP inh 2, SIAE inh -4 and ABHD4 inh 0.
Screening CN1C(=O)c2cc(NC(=O)Nc3ccccc3)ccc2OC[C@H]2O[C@@H](CC(=O)NC3Cc4ccccc4C3)CC[C@@H]21 returned PRMT1 FP inh 1, SIAE inh 3 and ABHD4 inh 8.
Cc1ccc(Nc2c([N+](=O)[O-])ccc3nonc23)c(C)c1 was read as PRMT1 FP inh -4, TCR CD3 inh -5, SIAE inh 12, HTRA1 inhibitor -7, ATG4B inhibitor 2 and ABHD4 inh -1.
Screening Oc1c(N=Nc2ccccn2)ccc2ccccc12 returned PRMT1 FP inh -3, TCR CD3 inh 7, SIAE inh 5, HTRA1 inhibitor 51*, ATG4B inhibitor 1, ABHD4 inh 35*, HTRA1 inh conf 38* and ABHD4 confirm 25.
For CCC(=O)Nc1cccc(C2=NOC3(C2)C[C@@H](C(N)=O)N(C(=O)C(c2ccccc2)c2ccccc2)C3)c1 (some centres undefined) the results were PRMT1 FP inh 3, TCR CD3 inh 2, SIAE inh -3, HTRA1 inhibitor -20, ATG4B inhibitor -16 and ABHD4 inh -13.
For CCOc1cccc(CNCCO)c1OCc1ccc(Cl)cc1Cl the results were PRMT1 FP inh -3, TCR CD3 inh -6, SIAE inh -1, HTRA1 inhibitor -3, ATG4B inhibitor -5 and ABHD4 inh 5.
For Cc1ccc(OCc2nnc(SCC(=O)c3ccc(-c4ccccc4)cc3)n2Cc2ccco2)cc1 the results were PRMT1 FP inh 6, SIAE inh -10 and ABHD4 inh -11.
Screening COC(=O)[C@]12C[C@H](CC(=O)N3CCN(C(=O)C4CC4)CC3)C(=O)N(CCC3=CCCCC3)C1=C[C@H](C1CCCC1)O[C@@H]2C returned PRMT1 FP inh 5, SIAE inh 1 and ABHD4 inh 1.
O=C(O)CC(CCc1ccccc1)OC1OC(CO)C(O)C(O)C1O (centres undefined) was read as PRMT1 FP inh 5, TCR CD3 inh 32*, SIAE inh -17, HTRA1 inhibitor 41*, ATG4B inhibitor -4, ABHD4 inh 0, HTRA1 inh conf 41*, BSA probe FL -11 and TCR-CD3 inh conf 30*.
For CC(C)N=c1scc(-c2cccs2)n1/N=C/c1ccc(O)c(O)c1O the results were PRMT1 FP inh 10, TCR CD3 inh 7, SIAE inh 14, HTRA1 inhibitor 57*, ATG4B inhibitor 23, ABHD4 inh 41*, HTRA1 inh conf 65* and ABHD4 confirm 54*.
